According to ChEMBL document CHEMBL1142073, “Synergistic activity of R207910 combined with pyrazinamide against murine tuberculosis” (2007):
The source made the active and inactive calls. The calls are words filed in the database; no cut-off is given here.

Tests used:
[1] = tested on: Mycobacterium tuberculosis; assay: Reduction of lung lesions in Mycobacterium tuberculosis H37Rv infected Swiss mouse at 10 mg/kg, po for 5 days/week after 2 months; assay type: functional, organism-based; parameters: dose 10 mg/kg
[2] = tested on: Mycobacterium tuberculosis; assay: Reduction of bacterial counts in Mycobacterium tuberculosis H37Rv infected Swiss mouse lung at 10 mg/kg, po for 5 days/week after 2 months; assay type: functional
In short: (§1)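 Female 4-week-old Swiss mice were infected in the tail vein with about 2 10 6 CFU of H37Rv, grown in Dubos broth for 7 days at 37 C. Gavage started 2 weeks post-infection, 5 days/week, with rifampin given 1 h before other drugs. Lung homogenates were plated for CFU; some groups had both lungs cultured undiluted. Mann-Whitney U test.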

[3] = tested on: Mycobacterium tuberculosis; assay: Reduction of bacterial counts in Mycobacterium tuberculosis H37Rv infected Swiss mouse lung at 10 mg/kg, po for 5 days/week after 1 month; assay type: functional; in short: as §1
[4] = tested on: Mycobacterium tuberculosis; assay: Reduction of bacterial counts in Mycobacterium tuberculosis H37Rv infected Swiss mouse lung at 25 mg/kg, po for 5 days/week after 2 months; assay type: functional; in short: as §1
[5] = tested on: Mycobacterium tuberculosis; assay: Reduction of bacterial counts in Mycobacterium tuberculosis H37Rv infected Swiss mouse lung at 25 mg/kg, po for 5 days/week after 1 month; assay type: functional; in short: as §1
[6] = tested on: Mycobacterium tuberculosis; assay: Reduction of lung lesions in Mycobacterium tuberculosis H37Rv infected Swiss mouse at 25 mg/kg, po for 5 days/week after 2 months; assay type: functional, organism-based; parameters: dose 25 mg/kg
[7] = tested on: Mycobacterium tuberculosis; assay: Reduction of lung lesions in Mycobacterium tuberculosis H37Rv infected Swiss mouse at 100 mg/kg, po for 5 days/week after 2 months; assay type: functional, organism-based; parameters: dose 100 mg/kg
[8] = tested on: Mycobacterium tuberculosis; assay: Reduction of bacterial counts in Mycobacterium tuberculosis H37Rv infected Swiss mouse lung at 100 mg/kg, po for 5 days/week after 2 months; assay type: functional; in short: as §1
[9] = tested on: Mycobacterium tuberculosis; assay: Reduction of bacterial counts in Mycobacterium tuberculosis H37Rv infected Swiss mouse lung at 100 mg/kg, po for 5 days/week after 1 month; assay type: functional; in short: as §1
[10] = tested on: Mycobacterium tuberculosis; assay: Reduction of lung lesions in Mycobacterium tuberculosis H37Rv infected Swiss mouse at 25 mg/kg, po for 5 days/week after 1 month; assay type: functional, organism-based; parameters: dose 25 mg/kg
[11] = tested on: Mycobacterium tuberculosis; assay: Reduction of lung lesions in Mycobacterium tuberculosis H37Rv infected Swiss mouse at 150 mg/kg, po for 5 days/week after 2 months; assay type: functional, organism-based; parameters: dose 150 mg/kg
[12] = tested on: Mycobacterium tuberculosis; assay: Reduction of bacterial counts in Mycobacterium tuberculosis H37Rv infected Swiss mouse lung at 150 mg/kg, po for 5 days/week after 1 month; assay type: functional; in short: as §1
[13] = tested on: Mycobacterium tuberculosis; assay: Reduction of bacterial counts in Mycobacterium tuberculosis H37Rv infected Swiss mouse lung at 150 mg/kg, po for 5 days/week after 2 months; assay type: functional; in short: as §1

CO[C@H]1/C=C/O[C@@]2(C)Oc3c(C)c(O)c4c(O)c(c(/C=N/N5CCN(C)CC5)c(O)c4c3C2=O)NC(=O)/C(C)=C\C=C\[C@H](C)[C@H](O)[C@@H](C)[C@@H](O)[C@@H](C)[C@H](OC(C)=O)[C@@H]1C [RIFAMPIN]
Activity [1]: Active | Log10 cfu [2]: 4.1 | Log10 cfu [3]: 6

NNC(=O)c1ccncc1 [ISONIAZID]
Log10 cfu [4]: 4.7 | Log10 cfu [5]: 4.9 | Activity [6]: Active

COc1c(N2C[C@@H]3CCCN[C@@H]3C2)c(F)cc2c(=O)c(C(=O)O)cn(C3CC3)c12 [MOXIFLOXACIN]
Activity [7]: Active | Log10 cfu [8]: 4.3 | Log10 cfu [9]: 5.5

COc1nc2ccc(Br)cc2cc1[C@@H](c1ccccc1)[C@@](O)(CCN(C)C)c1cccc2ccccc12 [BEDAQUILINE]
Activity [10]: Active | Log10 cfu [4]: 2.3 | Log10 cfu [5]: 4.1 | Activity [6]: Active

NC(=O)c1cnccn1 [PYRAZINAMIDE]
Activity [11]: inactive | Log10 cfu [12]: 6.2 | Log10 cfu [13]: 6.4
